Some results are limits rather than exact numbers.

The values below come from ChEMBL document CHEMBL1145119, “Esters, retroesters, and a retroamide of palmitic acid: pool for the first selective inhibitors of N-palmitoylethanolamine-selective acid amidase” (J Med Chem, 2003).

Assay [1] addresses T1, Fatty-acid amide hydrolase 1 (Rattus norvegicus) (UniProt P97612).
T1 sequence (whole entry): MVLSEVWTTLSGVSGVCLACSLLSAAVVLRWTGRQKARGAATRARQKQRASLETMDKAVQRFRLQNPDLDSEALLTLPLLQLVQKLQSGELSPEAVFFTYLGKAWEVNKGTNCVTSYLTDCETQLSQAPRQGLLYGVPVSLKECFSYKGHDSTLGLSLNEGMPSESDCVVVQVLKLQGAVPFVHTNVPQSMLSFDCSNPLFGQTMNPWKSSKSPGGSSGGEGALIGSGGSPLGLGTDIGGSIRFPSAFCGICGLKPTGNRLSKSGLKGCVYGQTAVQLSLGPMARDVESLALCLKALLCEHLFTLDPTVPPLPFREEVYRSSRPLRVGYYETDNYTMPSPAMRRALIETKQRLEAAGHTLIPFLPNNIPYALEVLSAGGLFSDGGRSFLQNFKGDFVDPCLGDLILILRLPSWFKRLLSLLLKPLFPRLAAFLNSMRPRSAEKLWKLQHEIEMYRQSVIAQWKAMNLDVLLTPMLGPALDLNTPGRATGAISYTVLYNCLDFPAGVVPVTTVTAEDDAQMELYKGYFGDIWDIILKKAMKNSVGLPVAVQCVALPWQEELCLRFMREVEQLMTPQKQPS
The assay is described as follows: Inhibition of fatty acid amide hydrolase (FAAH) from rat brain homogenates at 10 uM. In kind it is tissue-based. The method in brief: (§1)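 Hydrolysis of [3H]-anandamide by rat brain homogenate was measured at assay pH 7.6. Compound was mostly tested over 0.5–100 μM, and percent inhibition is given at 10 and 100 μM. A value below 0 means activity remaining exceeded 100%.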

The target of assay [2] is Cannabinoid receptor 2 (Homo sapiens) (UniProt P34972). Kind of assay: Binding affinity against human CB2 receptor by using CHO-hCB2 transfected cell membrane [3H]WIN-55212-2 as radioligand at 10 uM. In outline:
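Membranes from CHO cells transfected with human CB2 were incubated with 1 nM [3H]-WIN55,212-2 and test compound at 10 μM. Nonspecific binding was defined with 10 μM HU-210. The value is percent inhibition of specific radioligand binding.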

Assay [3] deals with N-acylethanolamine-hydrolyzing acid amidase (Rattus norvegicus) (UniProt Q5KTC7). Kind of assay: Inhibition of N-palmitoylethanolamine-selective acid amidase (NPAA) from rat lung homogenates at 100 uM.
For assay [4], the target named is T1, Fatty-acid amide hydrolase 1 (Rattus norvegicus). Kind of assay: Inhibition of fatty acid amide hydrolase (FAAH) from rat brain homogenates at 100 uM. In kind it is tissue-based. The method in brief:
as §1

Assay [5] deals with Cannabinoid receptor 1 (Homo sapiens) (UniProt P21554). Kind of assay: Binding affinity against human Cannabinoid receptor 1 using CHO-hCB1 transfected cell membrane and [3H]CP-55940 as radioligand at 10 uM. In outline:
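Membranes from CHO cells transfected with human CB1 were incubated with 1 nM [3H]-CP55,940 and test compound at 10 μM. Nonspecific binding was defined with 10 μM HU-210. The value is percent inhibition of specific radioligand binding.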

Assay [6] has as its target T1, Fatty-acid amide hydrolase 1 (Rattus norvegicus). Kind of assay: Compound was tested for the inhibition of fatty acid amide hydrolase from rat brain homogenates at 10 uM in buffer B of pH 9 by using 10 uM [3H]ethanolamine-labeled anandamide as substrate. In kind it is tissue-based. The method in brief:
(§2)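 The rat brain homogenate FAAH assay used 10 μM [3H]-ethanolamine-labeled anandamide as substrate. Protein was 10 μg per assay at pH 6 and 3 μg at pH 9. Buffer A was 10 mM Tris-HCl and 1 mM EDTA with fatty acid-free BSA. Buffer B was 125 mM Tris, 1 mM EDTA, 0.2% glycerol, 0.02% Triton X-100 and 0.4 mM HEPES, without BSA. pH was adjusted with NaOH or HCl. Compounds were tested at 10, 30 and 100 μM. The value is percent inhibition.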

The subject of assay [7] is RBL-2H3. The assay is described as follows: Compound was tested for the inhibition of [3H]anandamide Uptake in RBL-2H3 cells at 10 uM. In kind it is functional. Conditions: Rattus norvegicus. The method in brief:
(§3)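 RBL-2H3 cells (passage 38) were preincubated with compound (10, 30 or 100 μM). They were then exposed to 2 μM [3H]-arachidonoyl-labeled anandamide for 8 min. Uptake was taken as accumulation in cell wells minus parallel cell-free wells. 200 μM AM404 served as positive control in every assay. The value is percent inhibition of uptake.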

In assay [8] the target is T1, Fatty-acid amide hydrolase 1 (Rattus norvegicus). Kind of assay: Compound was tested for the inhibition of fatty acid amide hydrolase from rat brain homogenates at 10 uM in buffer A of pH 6 by using 100 uM [3H]ethanolamine-labeled anandamide as substrate. It counts as tissue-based.
For assay [9] the target is unchanged. Kind of assay: Compound was tested for the inhibition of fatty acid amide hydrolase from rat brain homogenates at 10 uM in buffer B of pH 9 by using 100 uM [3H]ethanolamine-labeled anandamide as substrate. In kind it is tissue-based.
Assay [10] shares this target. The assay is described as follows: Compound was tested for the inhibition of fatty acid amide hydrolase from rat brain homogenates at 10 uM in buffer A of pH 9 by using 100 uM [3H]ethanolamine-labeled anandamide as substrate. It counts as tissue-based.
Assay [11] has as its system RBL-2H3. Kind of assay: Compound was tested for the inhibition of [3H]anandamide Uptake in RBL-2H3 cells at 30 uM. Conditions: Rattus norvegicus. It counts as functional. In outline:
as §3

The target of assay [12] is T1, Fatty-acid amide hydrolase 1 (Rattus norvegicus). Kind of assay: Compound was tested for the inhibition of fatty acid amide hydrolase from rat brain homogenates at 10 uM in buffer B of pH 6 by using 100 uM [3H]ethanolamine-labeled anandamide as substrate. It counts as tissue-based.
For assay [13] the target is unchanged. The assay is described as follows: Compound was tested for the inhibition of fatty acid amide hydrolase from rat brain homogenates at 10 uM in buffer A of pH 9 by using 10 uM [3H]ethanolamine-labeled anandamide as substrate. It counts as tissue-based. In outline:
as §2

Assay [14] has the same target. The assay is described as follows: Compound was tested for the inhibition of fatty acid amide hydrolase from rat brain homogenates at 10 uM in buffer B of pH 6 by using 10 uM [3H]ethanolamine-labeled anandamide as substrate. It counts as tissue-based. In outline: as §2
Assay [15] deals with RBL-2H3. Kind of assay: Compound was tested for the inhibition of [3H]anandamide Uptake in RBL-2H3 cells at 100 uM. In kind it is functional. Conditions: Rattus norvegicus. In outline: as §3
In assay [16] the target is T1, Fatty-acid amide hydrolase 1 (Rattus norvegicus). Kind of assay: Compound was tested for the inhibition of fatty acid amide hydrolase from rat brain homogenates at 10 uM in buffer A of pH 6 by using 10 uM [3H]ethanolamine-labeled anandamide as substrate. The method in brief:
as §2

Assay [17] has the same target. The assay is described as follows: Compound was tested for the inhibition of fatty acid amide hydrolase from rat brain homogenates at 10 uM in buffer A of pH 6 by using 30 uM [3H]ethanolamine-labeled anandamide as substrate. In kind it is tissue-based.
Assay [18] shares this target. The assay is described as follows: Compound was tested for the inhibition of fatty acid amide hydrolase from rat brain homogenates at 10 uM in buffer A of pH 9 by using 30 uM [3H]ethanolamine-labeled anandamide as substrate. It counts as tissue-based.
The species entered for a further assay is Rattus norvegicus. The assay is described as follows: Compound was tested for the inhibition of N-palmitoylethanolamine-selective acid amidase (NPAA) from rat lung homogenates at 100 uM. The method in brief:
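Enzyme (12 μg protein) was solubilized from the 12 000 × g pellet of rat lung homogenate. It was incubated with 100 μM [14C]-N-palmitoylethanolamine (10 000 cpm) and 100 μM compound for 30 min at 37 °C. Buffer was 50 mM citrate–sodium phosphate, pH 5.0, with 3 mM DTT and 0.1% Triton X-100. Radioactivity was read by imaging scan. The value is percent inhibition.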

Cannabinoid receptor 2 (Homo sapiens), sequence (P34972 whole entry): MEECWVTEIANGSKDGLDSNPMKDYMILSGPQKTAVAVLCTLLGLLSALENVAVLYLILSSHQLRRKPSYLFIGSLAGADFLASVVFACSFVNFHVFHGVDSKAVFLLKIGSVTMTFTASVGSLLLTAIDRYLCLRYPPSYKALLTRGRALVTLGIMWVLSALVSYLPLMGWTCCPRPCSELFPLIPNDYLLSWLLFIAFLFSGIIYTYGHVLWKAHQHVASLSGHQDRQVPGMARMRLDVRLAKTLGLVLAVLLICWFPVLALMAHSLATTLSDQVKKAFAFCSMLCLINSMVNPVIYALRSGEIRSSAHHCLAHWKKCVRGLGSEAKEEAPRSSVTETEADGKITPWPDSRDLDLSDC
Cannabinoid receptor 1 (Homo sapiens), sequence (P21554 whole entry): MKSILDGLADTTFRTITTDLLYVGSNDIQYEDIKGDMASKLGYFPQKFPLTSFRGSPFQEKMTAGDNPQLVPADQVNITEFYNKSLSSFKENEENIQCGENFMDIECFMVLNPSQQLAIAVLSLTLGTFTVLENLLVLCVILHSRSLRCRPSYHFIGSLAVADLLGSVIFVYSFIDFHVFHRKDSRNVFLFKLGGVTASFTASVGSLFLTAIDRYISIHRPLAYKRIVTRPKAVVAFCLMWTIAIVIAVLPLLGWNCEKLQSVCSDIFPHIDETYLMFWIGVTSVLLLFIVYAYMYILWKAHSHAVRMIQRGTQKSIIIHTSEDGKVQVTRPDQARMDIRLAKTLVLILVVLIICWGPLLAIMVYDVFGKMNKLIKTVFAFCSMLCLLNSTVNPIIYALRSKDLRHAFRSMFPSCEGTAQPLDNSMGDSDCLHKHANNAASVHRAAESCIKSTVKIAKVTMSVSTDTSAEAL
N-acylethanolamine-hydrolyzing acid amidase (Rattus norvegicus), sequence (Q5KTC7 whole entry, looked up): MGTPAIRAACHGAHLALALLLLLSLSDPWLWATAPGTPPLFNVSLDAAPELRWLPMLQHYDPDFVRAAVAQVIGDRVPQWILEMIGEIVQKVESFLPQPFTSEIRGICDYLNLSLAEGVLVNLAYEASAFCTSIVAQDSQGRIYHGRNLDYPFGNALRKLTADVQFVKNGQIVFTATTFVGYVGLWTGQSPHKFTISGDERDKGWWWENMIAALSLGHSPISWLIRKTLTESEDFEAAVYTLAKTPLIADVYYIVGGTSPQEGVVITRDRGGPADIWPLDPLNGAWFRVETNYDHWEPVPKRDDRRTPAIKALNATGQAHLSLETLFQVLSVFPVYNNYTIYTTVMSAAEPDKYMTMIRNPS

Turning to `C=CCOC(=O)CCCCCCCCCCCCCCC`, the inhibition in assay [1] worked out at 16%; in [2], 1%; in assay [3], 48%; in [4], 36%; in assay [5], 2%.

On to `CCCCCCCCCCCCCCCCOC(=O)CC` [HEXADECYLPROPIONATE], for which the inhibition is less than 0% in assay [1]; 2% in assay [2]; less than 0% in assay [6]; 71% in [3]; less than 0% in [8]; less than 0% in [4]. In addition, the inhibition in assay [9] is less than 0%; in [10] it was 4%; in [12], less than 0%; in assay [13] it was 26%; in assay [14], 5%; in assay [5], 12%. In addition, the inhibition in assay [16] was 2%; in assay [17] it was less than 0%; in [18], 21%. The compound also returned an inhibition at 10 µM in the assay with RBL-2H3 [7] of 11%. Moreover, in the assay with RBL-2H3 [11], at 30 µM the inhibition was 12%. In the assay on RBL-2H3 [15], this compound had an inhibition at 100 µM of 15%.

With `CCCCCCCCCCCCCCCC(=O)OCCBr`, the inhibition is 19% in assay [1]; 2% in assay [2]; 45% in assay [3]; 31% in assay [4]; 2% in [5].

With `CCCCCCCCCCCCCCCC(=O)OC(C)(C)C`, the inhibition in assay [1] was less than 0%; in assay [2], 14%; in assay [3], 23%; in assay [4] it was less than 0%; in assay [5], 14%.

Regarding `CCCCCCCCCCCCCCCC(=O)OC1CCCCC1` [CYCLOHEXYL PALMITATE], the inhibition in [1] was found to be 6%; in assay [2] it was 6%; in assay [6], 12%; in [3], 84%; in assay [8], 37%; in assay [4], 36%. For the same compound, the inhibition in assay [9] stood at 46%; in assay [10], 12%; in [12] it was 51%; in assay [13], 5%; in assay [14] it was 20%; in assay [5], 14%. In addition, the inhibition in assay [16] came to 8%; in assay [17], 2%; in assay [18] it was 17%. Moreover, in the assay with RBL-2H3 [7], at 10 µM the inhibition was 5%. Besides, 30 µM produced 16% inhibition in the assay on RBL-2H3 [11]. In the assay with RBL-2H3 [15], this compound returned an inhibition at 100 µM of 29%.

Consider `CCCCCCCCCCCCCCCC(=O)OCc1ccccc1`, for which the inhibition in [1] was 6%; in assay [2], 5%; in assay [3], 50%; in [4] it was 24%; in [5] it was 5%.

With `CCCCCCCCCCCCCCCC(=O)OCCCl`, the inhibition in assay [1] amounted to 27%; in assay [2] it was 6%; in [3] it was 55%; in [4] it was 45%; in [5], 14%.

On to `CCCCCCCCCCCCCCCC(=O)NC(C)C`, for which the inhibition in [1] was 30%; in assay [2], 12%; in assay [3], 25%; in assay [4] it was 52%; in assay [5] it was 25%.

Turning to `CCCCCCCCCCCCCCCC(=O)NC1CCCCC1`, the inhibition in assay [1] was 8%; in assay [2], 8%; in [3] it was 23%; in [4] it was 11%; in assay [5], 34%.

On to `CCCCCCCCCCCCCCCCOC(C)=O`, for which the inhibition is less than 0% in assay [1]; 9% in assay [2]; 68% in [3]; less than 0% in [4]; 10% in [5].

Turning to `CCCCCCCCCCCCCCCC(=O)NCCO`, the inhibition in assay [1] was found to be 49%; in [2], 14%; in [3], 34%; in assay [4], 68%; in assay [5], 24%.

`CCCCCCCCCCCCCCCC(=O)NC`: the inhibition in assay [1] amounted to 35%; in assay [2], 8%; in [3], 30%; in assay [4] it was 68%; in [5], 3%.

In the case of `CCCCCCCCCCCCCCCNC(=O)CCO`, the inhibition in assay [1] is less than 0%; in assay [2] it was 3%; in assay [6] it was 6%; in [3] it was 77%; in assay [8], 2%; in assay [4], 8%. The inhibition in assay [9] was less than 0%; in assay [10] it was 7%; in [12], 16%; in assay [13], 20%; in assay [14] it was 11%; in [5], 4%. For the same compound, the inhibition in assay [16] was 8%; in assay [18], 5%. 10 µM produced 8% inhibition in the assay on RBL-2H3 [7]. Also, at 30 µM the inhibition in the assay on RBL-2H3 [11] was 13%. Further, the inhibition at 100 µM in the assay on RBL-2H3 [15] turned out to be 28%.

Take `CCCCCCCCCCCCCCCC(=O)OC(C)C`: the inhibition in assay [1] is less than 0%; in [2], 0.5%; in [3], 44%; in assay [4], less than 0%; in assay [5], 8%.

On to `CCCCCCCCCCCCCCCC(=O)OC`, for which the inhibition is 64% in the assay listed under Rattus norvegicus; 18% in assay [1]; 14% in assay [2]; 69% in [4]; 11% in assay [5].
